Laboratory results: ChEMBL document CHEMBL2424600, “Synthetic polyamines activating autophagy: effects on cancer cell death” (Eur J Med Chem, 2013)
pIC50: −log10 of the molar value. Calls of active or inactive are those of the source. The calls are words filed in the database; no cut-off is given here.

Legend:
[1] = test system: HeLa; assay: Induction of autophagy in human HeLa cells assessed as acidic vesicles accumulation at 20 uM after 3 hrs by acridine orange staining-based immunofluorescence microscopic analysis; type: functional, cell-based
Summary of the method: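 HeLa incubated 3 h with 20 µM compound; acidic vesicle accumulation scored after acridine orange staining. Triplicate means ± S.E.M.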

[2] = Cytotoxicity against human C-28/I2 cells assessed as cell survival after 24 hrs by trypan blue exclusion assay; type: cell-based; settings: C28/I2, 24 h
Summary of the method: (§1)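 Cells exposed 24 h to increasing concentrations (DMSO vehicle, 0.1% of medium; controls got DMSO) at 37 °C, 5% CO2. Viability by trypan blue exclusion, triplicate samples, at least 10 fields counted each; survival as % of viable cells vs control. IC50 read from dose–response curve as concentration giving 50% survival.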

[3] = test system: Thymocyte; assay: Cytotoxicity against rat thymocytes assessed as cell survival after 24 hrs by trypan blue exclusion assay; type: cell-based; summary of the method: as §1
[4] = test system: HeLa; assay: Cytotoxicity against human HeLa cells assessed as cell survival after 24 hrs by trypan blue exclusion assay; type: functional, cell-based; summary of the method: as §1

Question: With `COc1ccccc1CNCCCCCCNCCCCCCCCCCCCNCCCCCCNCc1ccccc1OC` as the molecule, how does the Activity [1] read?
Answer: Active

Question: And the pIC50 [2]?
Answer: 4.11

Question: And the pIC50 [3]?
Answer: < 4.00

Question: And the pIC50 [4]?
Answer: 4.68

Question: With `c1ccc(C(CNCCCCCCNCCCCCCCCNCCCCCCNCC(c2ccccc2)c2ccccc2)c2ccccc2)cc1` as the molecule, how does the Activity [1] read?
Answer: Active

Question: And the pIC50 [2]?
Answer: 4.22

Question: What about the pIC50 [3] of the same molecule?
Answer: 4.09

Question: And the pIC50 [4]?
Answer: 4.74

Question: With `COc1ccccc1CNCCCCCCNCCCCCCCCNCCCCCCNCc1ccccc1OC` [METHOCTRAMINE] as the molecule, how does the pIC50 [2] read?
Answer: < 4.00

Question: And the pIC50 [3]?
Answer: < 4.00

Question: And the pIC50 [4]?
Answer: < 4.00
